{"source": "ChEMBL document CHEMBL1137569", "about": "“Pharmacomodulations around the 4-oxo-1,4-dihydroquinoline-3-carboxamides, a class of potent CB2-selective cannabinoid receptor ligands: consequences in receptor affinity and functionality” (J Med Chem, 2007)", "key": {"Cannabinoid receptor 2 [1]": {"target": "T1, Cannabinoid receptor 2 (Homo sapiens, UniProt P34972)", "T1 sequence (P34972 whole entry)": "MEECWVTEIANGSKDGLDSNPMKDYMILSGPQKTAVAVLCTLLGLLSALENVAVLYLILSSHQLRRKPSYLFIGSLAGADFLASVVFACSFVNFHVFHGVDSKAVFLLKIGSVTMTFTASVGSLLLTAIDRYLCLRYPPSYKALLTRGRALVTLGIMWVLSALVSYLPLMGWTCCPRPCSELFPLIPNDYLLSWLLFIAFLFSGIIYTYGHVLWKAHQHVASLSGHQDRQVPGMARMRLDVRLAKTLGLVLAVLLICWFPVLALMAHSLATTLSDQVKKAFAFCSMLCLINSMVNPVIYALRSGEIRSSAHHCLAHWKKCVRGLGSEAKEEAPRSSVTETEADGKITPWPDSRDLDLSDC", "experiment": "Displacement of [3H]SR-141716A from human CB2 receptor expressed in CHO cells at 10 uM", "format": "cell-based"}, "Cannabinoid receptor 2 [2]": {"target": "T1, Cannabinoid receptor 2", "experiment": "Inhibition of human CB2 receptor expressed in CHO cells", "format": "cell-based"}, "Cannabinoid receptor 2 [3]": {"target": "T1, Cannabinoid receptor 2", "experiment": "Displacement of [3H]CP-55940 from human CB2 receptor expressed in CHO cells", "format": "cell-based", "design": "concentration or dose not given beside the values", "how_it_was_run": "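Competitive radioligand binding on membranes from CHO cells expressing hCB2, with [3H]-CP-55,940 as tracer. Compounds were first screened at 10 µM. Ki at CB2 was then determined for those displacing more than 60% of specific binding.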"}, "[4]": {"target": "Cannabinoid receptor 1 (Homo sapiens) (UniProt P21554)", "sequence (P21554 whole entry)": "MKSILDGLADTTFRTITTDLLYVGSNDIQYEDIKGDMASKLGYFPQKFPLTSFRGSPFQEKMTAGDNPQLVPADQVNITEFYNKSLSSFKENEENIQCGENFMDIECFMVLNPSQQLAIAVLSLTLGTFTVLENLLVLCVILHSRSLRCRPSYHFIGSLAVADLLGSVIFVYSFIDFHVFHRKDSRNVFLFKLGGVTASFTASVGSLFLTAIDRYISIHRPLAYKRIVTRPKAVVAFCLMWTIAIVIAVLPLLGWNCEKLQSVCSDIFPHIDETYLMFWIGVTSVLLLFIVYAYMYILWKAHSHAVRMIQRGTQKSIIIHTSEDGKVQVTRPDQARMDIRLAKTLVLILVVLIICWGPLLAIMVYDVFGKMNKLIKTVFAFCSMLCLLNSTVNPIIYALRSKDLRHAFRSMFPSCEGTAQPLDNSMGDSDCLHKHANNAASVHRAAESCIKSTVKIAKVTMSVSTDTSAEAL", "experiment": "Displacement of [3H]SR-141716A from human CB1 receptor expressed in CHO cells at 10 uM", "format": "cell-based", "how_it_was_run": "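Single-concentration (10 µM) competition screen on membranes from CHO cells expressing hCB1, with [3H]SR-141716A as radioligand. Read-out is percent displacement of the radioligand from its binding site.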"}, "Cannabinoid receptor 2 [5]": {"target": "T1, Cannabinoid receptor 2", "experiment": "Activity at human CB2 receptor expressed in CHO cells assessed as stimulated [35S]GTP-gamma-S binding relative to control", "format": "functional, cell-based", "design": "concentration or dose not given beside the values"}}}
{"smiles": "O=C(c1cn(Cc2ccc(F)cc2)c2ccccc2c1=O)c1cccc2ccccc12", "values": [{"measurement": "Activity", "setting": "Cannabinoid receptor 2 [1]", "result": 70, "unit": "%"}, {"measurement": "Ki", "setting": "Cannabinoid receptor 2 [2]", "result": 225, "unit": "nM"}, {"measurement": "Activity", "setting": "Cannabinoid receptor 2 [3]", "result": 112, "unit": "%"}]}
{"smiles": "CCCCCn1cc(C(=O)c2cccc3ccccc23)c(=O)c2ccccc21", "values": [{"measurement": "Ki", "setting": "Cannabinoid receptor 2 [2]", "result": 154, "unit": "nM"}, {"measurement": "Activity", "setting": "Cannabinoid receptor 2 [3]", "result": 97, "unit": "%"}, {"measurement": "Activity", "setting": "[4]", "result": 56, "unit": "%"}]}
{"smiles": "CCCCCn1cc(NC(=O)C23CC4CC(CC(C4)C2)C3)c(=O)c2ccccc21", "values": [{"measurement": "Ki", "setting": "Cannabinoid receptor 2 [2]", "result": 25.5, "unit": "nM"}, {"measurement": "Activity", "setting": "Cannabinoid receptor 2 [3]", "result": 99.9, "unit": "%"}, {"measurement": "Activity", "setting": "Cannabinoid receptor 2 [5]", "result": 120, "unit": "%"}]}
{"smiles": "CCCCCn1c(-c2ccccc2)c(C(=O)NC23CC4CC(CC(C4)C2)C3)c(=O)c2ccccc21", "values": [{"measurement": "Ki", "setting": "Cannabinoid receptor 2 [2]", "result": 338, "unit": "nM"}, {"measurement": "Activity", "setting": "Cannabinoid receptor 2 [3]", "result": 94.9, "unit": "%"}, {"measurement": "Activity", "setting": "Cannabinoid receptor 2 [5]", "result": 26.5, "unit": "%"}]}
{"smiles": "CCCCCn1cc(NC(=O)c2cccc3ccccc23)c(=O)c2ccccc21", "values": [{"measurement": "Ki", "setting": "Cannabinoid receptor 2 [2]", "result": 265, "unit": "nM"}, {"measurement": "Activity", "setting": "Cannabinoid receptor 2 [3]", "result": 97.4, "unit": "%"}, {"measurement": "Activity", "setting": "Cannabinoid receptor 2 [5]", "result": 139, "unit": "%"}]}
{"smiles": "CC12CC3CC(C)(C1)CC(NC(=O)c1cn(CCN4CCOCC4)c4ccccc4c1=O)(C3)C2", "values": [{"measurement": "Ki", "setting": "Cannabinoid receptor 2 [2]", "result": 221, "unit": "nM"}, {"measurement": "Activity", "setting": "Cannabinoid receptor 2 [3]", "result": 95.6, "unit": "%"}, {"measurement": "Activity", "setting": "Cannabinoid receptor 2 [5]", "result": 141, "unit": "%"}]}
{"smiles": "CC12CC3CC(C)(C1)CC(NC(=O)c1cn(Cc4ccc(F)cc4)c4ccccc4c1=O)(C3)C2", "values": [{"measurement": "Ki", "setting": "Cannabinoid receptor 2 [2]", "result": 83.4, "unit": "nM"}, {"measurement": "Activity", "setting": "Cannabinoid receptor 2 [3]", "result": 93.2, "unit": "%"}, {"measurement": "Activity", "setting": "Cannabinoid receptor 2 [5]", "result": 157, "unit": "%"}]}
{"smiles": "CCCCCn1cc(C(=O)NC23CC4CC(C)(CC(C)(C4)C2)C3)c(=O)c2cccnc21", "values": [{"measurement": "Ki", "setting": "Cannabinoid receptor 2 [2]", "result": 23.5, "unit": "nM"}, {"measurement": "Activity", "setting": "Cannabinoid receptor 2 [3]", "result": 102, "unit": "%"}, {"measurement": "Activity", "setting": "Cannabinoid receptor 2 [5]", "result": 124, "unit": "%"}]}
{"smiles": "CCCCCn1nc(C(=O)NC23CC4CC(C)(CC(C)(C4)C2)C3)c(=O)c2ccccc21", "values": [{"measurement": "Ki", "setting": "Cannabinoid receptor 2 [2]", "result": 93, "unit": "nM"}, {"measurement": "Activity", "setting": "Cannabinoid receptor 2 [3]", "result": 94.6, "unit": "%"}, {"measurement": "Activity", "setting": "Cannabinoid receptor 2 [5]", "result": 109, "unit": "%"}]}
